Columns and labels:
[1] = tested on: HIF ODD-luciferase reporter; assay: HTS of SH-SY5Y ODD-luc reporter cells, 384-well, 10 μM compound, 3 hr; format: cell-based, human; settings: for activation at 10 µM: Homo sapiens, SH-SY5Y, 3 h, read-out: reporter activation (%)
[2] = tested on: HIF ODD-luciferase reporter; assay: ODD-luc reporter activation, concentration titration in 96-well plates; format: cell-based, human; settings: SH-SY5Y; for IC50: Homo sapiens, read-out: IC50 (reporter activation); for “Lag,” (concentration lag of reporter titration curve): ODD-luc reporter
[3] = Iron binding by displacement of calcein from its complex with iron; format: physicochemical; settings: for ka, association rate constant for iron binding: calcein-iron complex 1 μM:1 μM, oxyquinoline 5-20 μM; for Kd: read-out: KFe, apparent iron binding constant, calcein displacement, 5 mM Tris-HCl buffer (pH 7.5)
[4] = tested on: cortical neurons; assay: Neuroprotection in HCA; format: cell-based, rat; settings: HCA model
How it was run: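 Forebrain neurons from E17 Sprague-Dawley rat embryos were plated at 10^6 cells/ml in 96-well plates. After 16 hr they were rinsed with warm PBS and moved to MEM containing 5 mM HCA plus test compound (0.25-2 μM). Incubation ran 24 hr or longer, until HCA-only controls reached 90% death. Viability was read by MTT.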

[5] = 10 μM, 3 hr, SH-SY5Y-ODD-luc cells

In the case of `O=C(C=C(O)c1ccccc1)c1ccccc1O` [2′β-dihydroxychalcone], the “reporter activation (fold)” value [1, 5] is reported as 7.5 fold and the “reporter activation (%)” value ([1]; 10 μM, 3 hr, SH-SY5Y-ODD-luc cells, ciclopirox = 100%, DMSO = 0%) is reported as 71%.
`O=C1/C(=N\Nc2nc3ccccc3s2)C(c2ccccc2)=NN1c1ccccc1` [(Z)-4-(benzo[d]thiazol-2-yl-hydrazono)-1,3-diphenyl-1H-pyrazol-5(4H)-one] showed an activation at 10 µM [1] of 70%.
With `Cc1cc(C2CCCCC2)n(O)c(=O)c1` [Ciclopirox, ciclopirox] the “increase of background signal for the wild-type ODD-luc reporter (PYIP line)” value ([1]; 10 μM, 3 hr incubation) was 10 fold, the “reporter signal as % of the threshold value (control line AYIA)” value ([1]; 10 μM, 3 hr incubation, PYIP line) was ~50% and the IC50 [2] was 4.5 ± 0.5 µM. The ““Lag,” (concentration lag of reporter titration curve)” value [2] was 2 ± 0.5 µM, the “ka, association rate constant for iron binding” value [3] was 300 ± 50 M⁻¹ s⁻¹ and the Kd [3] was 80 ± 20 nM.
In the case of `O=C1/C(=N\Nc2nccs2)C(c2ccccc2)=NN1c1ccccc1` [I, (Z)-1,3-diphenyl-4-(thiazol-2-yl-hydrazono)-1H-pyrazol-5(4H)-one], the activation at 10 µM [1] is reported as 86%.
With `NNc1nc(-c2ccccc2)cc(-c2ccccc2)n1` [II, 2-hydrazinyl-4,6-diphenylpyrimidine] the “reporter activation (fold)” value [1, 5] was 6.7 fold, the activation at 10 µM [1] was 64% and the “iron chelation properties in solution (in words)” value [3] was “no iron chelation properties in solution”.
In the case of `S=C(Nc1ccccc1)Nc1nccs1` [III, 1-phenyl-3-(1,3-thiazol-2-yl)thiourea], the “reporter activation (fold)” value [1, 5] is reported as 5 fold and the activation at 10 µM [1] is reported as 41%.
With `N[C@@H](Cc1ccc(O)c(O)c1)C(=O)O` [L-Dopa] the “reporter activation (fold)” value [1, 5] was 3 fold and the activation at 10 µM [1] was 21%.
For `Oc1cccc2cccnc12` [Oxyquinoline, 8-hydroxyquinoline], the “reporter activation (fold)” value [1, 5] was 4-5 fold, the activation at 10 µM [1] was 35 to 45% and the IC50 [2] was 10 ± 1 µM. The ““Lag,” (concentration lag of reporter titration curve)” value [2] was 4 ± 0.5 µM, the “ka, association rate constant for iron binding” value [3] was 110 ± 20 M⁻¹ s⁻¹ and the Kd [3] was 200 ± 50 nM. For the same compound, the “times less potent as neuroprotectants (versus compounds 7 and 8)” value [4] was 20-40 times.

Reference: publication PMC4327942 (Chemistry & biology, 2010)
